In ChEMBL document CHEMBL1155541, “Discovery of 6-chloro-2-trifluoromethyl-7-aryl-7H-imidazo[1,2-a]imidazol-3-ylmethylamines, a novel class of corticotropin-releasing factor receptor type 1 (CRF1R) antagonists” (Bioorg Med Chem Lett, 2010):
Active and inactive are the calls of the source. How the calls were made is not given here.

Legend:
[1] = molecular target: T1, Corticotropin-releasing factor receptor 1 (Homo sapiens, UniProt P34998); test: Displacement of [125I] Tyr-o-CRF from human […] expressed in human IMR-32 cells after 100 mins; type: cell-based
T1 sequence (P34998 whole entry): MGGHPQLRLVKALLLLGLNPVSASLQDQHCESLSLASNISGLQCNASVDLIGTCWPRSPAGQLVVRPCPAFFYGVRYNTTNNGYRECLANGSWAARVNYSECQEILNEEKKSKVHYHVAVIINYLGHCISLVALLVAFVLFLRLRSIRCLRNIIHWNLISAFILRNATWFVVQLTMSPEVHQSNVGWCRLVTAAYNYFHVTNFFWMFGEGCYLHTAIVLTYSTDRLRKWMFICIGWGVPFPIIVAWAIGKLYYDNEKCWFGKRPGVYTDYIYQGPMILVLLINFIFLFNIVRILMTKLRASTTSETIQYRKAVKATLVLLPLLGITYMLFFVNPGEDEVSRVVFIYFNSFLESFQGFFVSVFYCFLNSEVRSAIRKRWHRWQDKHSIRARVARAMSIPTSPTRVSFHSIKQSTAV
In short: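 Membranes from transformed IMR-32 cells incubated with 100 pM [125I]Tyr-o-CRF and increasing test-compound concentrations, 100 min, 25 °C. Buffer: 50 mM Tris pH 7.2, 10 mM MgCl2, 0.5% BSA, 0.005% Triton X-100, aprotinin, leupeptin. Stopped with ice-cold 50 mM Tris pH 7.4, 0.2% BSA. Nonspecific binding defined with o-CRF. Values given as Ki.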

[2] = molecular target: T2, Corticotropin-releasing factor receptor 1 (Homo sapiens) (UniProt P34998); test: Antagonist activity at human CRF1 receptor expressed in human IMR-32 cells assessed as inhibition of CRF-stimulated cAMP production; type: functional, cell-based
T2 sequence (whole entry): T1 sequence (P34998 whole entry)

CCCN(CCc1ccccc1)Cc1c(C(F)(F)F)nc2n(-c3c(C)cc(C)cc3C)c(Cl)cn12
Ki [1]: 21 nM | Activity [2]: Active

Cc1cc(C)c(-n2c(Cl)cn3c(CN(CC4CC4)CC(F)(F)F)c(C(F)(F)F)nc23)c(C)c1
Ki [1]: 5.2 nM | Activity [2]: Active

Cc1cc(C)c(-n2c(Cl)cn3c(CN4CCC(C)CC4)c(C(F)(F)F)nc23)c(C)c1
Ki [1]: 3200 nM | Activity [2]: Active

CCCN(Cc1c(C(F)(F)F)nc2n(-c3c(C)cc(C)cc3C)c(Cl)cn12)CC(F)(F)C(F)(F)F
Ki [1]: 440 nM | Activity [2]: Active

CCCN(Cc1ccc(Cl)cc1)Cc1c(C(F)(F)F)nc2n(-c3c(C)cc(C)cc3C)c(Cl)cn12
Ki [1]: 28 nM | Activity [2]: Active

Cc1cc(C)c(-n2c(Cl)cn3c(CN(CCC(F)(F)F)CC4CC4)c(C(F)(F)F)nc23)c(C)c1
Ki [1]: 16 nM | Activity [2]: Active

Cc1cc(C)c(-n2c(Cl)cn3c(CN(C)CCc4cccnc4)c(C(F)(F)F)nc23)c(C)c1
Ki [1]: 1900 nM | Activity [2]: Active

C=C(C)CN(CC)Cc1c(C(F)(F)F)nc2n(-c3c(C)cc(C)cc3C)c(Cl)cn12
Ki [1]: 67 nM | Activity [2]: Active

Cc1cc(C)c(-n2c(Cl)cn3c(CN(C)Cc4ccco4)c(C(F)(F)F)nc23)c(C)c1
Ki [1]: 180 nM | Activity [2]: Active

Cc1cc(C)c(-n2c(Cl)cn3c(CN(CCC(F)(F)F)Cc4ccc(F)cc4)c(C(F)(F)F)nc23)c(C)c1
Ki [1]: 34 nM | Activity [2]: Active

Cc1cc(C)c(-n2c(Cl)cn3c(CN(CCC4CC4)CCC(F)(F)F)c(C(F)(F)F)nc23)c(C)c1
Ki [1]: 110 nM | Activity [2]: Active

CCCN(CCOC)Cc1c(C(F)(F)F)nc2n(-c3c(C)cc(C)cc3C)c(Cl)cn12
Ki [1]: 32 nM | Activity [2]: Active

Cc1cc(C)c(-n2c(Cl)cn3c(CN(Cc4ccc(F)cc4)CC(F)(F)F)c(C(F)(F)F)nc23)c(C)c1
Ki [1]: 160 nM | Activity [2]: Active

Cc1cc(C)c(-n2c(Cl)cn3c(CN(CCc4ccccc4)CC(F)(F)F)c(C(F)(F)F)nc23)c(C)c1
Ki [1]: 350 nM | Activity [2]: Active

Cc1cc(C)c(-n2c(Cl)cn3c(CN(C)Cc4ccccc4)c(C(F)(F)F)nc23)c(C)c1
Ki [1]: 160 nM | Activity [2]: Active

Cc1cc(C)c(-n2c(Cl)cn3c(CN4CCCCC4)c(C(F)(F)F)nc23)c(C)c1
Ki [1]: 1200 nM | Activity [2]: Active

CCCN(Cc1ccc(F)cc1)Cc1c(C(F)(F)F)nc2n(-c3c(C)cc(C)cc3C)c(Cl)cn12
Ki [1]: 350 nM | Activity [2]: Active

CCN(CCC1CC1)Cc1c(C(F)(F)F)nc2n(-c3c(C)cc(C)cc3C)c(Cl)cn12
Ki [1]: 13 nM | Activity [2]: Active

Cc1cc(C)c(-n2c(Cl)cn3c(CN4CCC(c5ccccc5)C4)c(C(F)(F)F)nc23)c(C)c1 (stereo not given)
Ki [1]: 610 nM | Activity [2]: Active

CCCN(CCC)Cc1c(C(F)(F)F)nc2n(-c3c(C)cc(C)cc3C)c(Cl)cn12
Ki [1]: 69 nM | Activity [2]: Active

CCCN(CCC1CC1)Cc1c(C(F)(F)F)nc2n(-c3c(C)cc(C)cc3C)c(Cl)cn12
Ki [1]: 53 nM | Activity [2]: Active

Cc1cc(C)c(-n2c(Cl)cn3c(CN4CCOCC4)c(C(F)(F)F)nc23)c(C)c1
Ki [1]: 1700 nM | Activity [2]: Active

Cc1cc(C)c(-n2c(Cl)cn3c(CN4CCCC4Cc4ccccc4)c(C(F)(F)F)nc23)c(C)c1 (stereo not given)
Ki [1]: 190 nM | Activity [2]: Active

CCN(Cc1c(C(F)(F)F)nc2n(-c3c(C)cc(C)cc3C)c(Cl)cn12)CC1CCC1
Ki [1]: 16 nM | Activity [2]: Active

CCN(Cc1ccc(Cl)c(Cl)c1)Cc1c(C(F)(F)F)nc2n(-c3c(C)cc(C)cc3C)c(Cl)cn12
Ki [1]: 580 nM | Activity [2]: Active

CCCN(Cc1c(C(F)(F)F)nc2n(-c3ccc(C)cc3OC)c(Cl)cn12)CC1CC1
Ki [1]: 13 nM | Activity [2]: Active

CCCN(Cc1c(C(F)(F)F)nc2n(-c3c(C)cc(C)cc3C)ccn12)CC1CC1
Ki [1]: 470 nM | Activity [2]: Active

CCCN(Cc1ccc([N+](=O)[O-])cc1)Cc1c(C(F)(F)F)nc2n(-c3c(C)cc(C)cc3C)c(Cl)cn12
Ki [1]: 150 nM | Activity [2]: Active

CCN(Cc1ccccc1C)Cc1c(C(F)(F)F)nc2n(-c3c(C)cc(C)cc3C)c(Cl)cn12
Ki [1]: 4800 nM | Activity [2]: Active

Cc1cc(C)c(-n2c(Cl)cn3c(CN(CCC(F)(F)F)Cc4cccc(F)c4)c(C(F)(F)F)nc23)c(C)c1
Ki [1]: 49 nM | Activity [2]: Active
